# Measurements published in ChEMBL document CHEMBL1134636, “Structure-activity studies on nociceptin analogues: ORL1 receptor binding and biological activity of cyclic disulfide-containing analogues of nociceptin peptides” (J Med Chem, 2001).
# Peptide text beside a SMILES is read from it.
# Key:
# Nociceptin receptor [1] = molecular target: T1, Nociceptin receptor (Homo sapiens, UniProt P41146); assay: Efficacy for human ORL1 receptor expressing HEK293 cells; format: functional, cell-based
# Outline: (§1)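 Membranes from HEK-293 cells expressing human ORL1 (10 μg) were incubated for 30 min at 24 °C with peptides (0.01 nM to 10 μM) in 20 mM HEPES pH 7.4 with 100 mM NaCl, 10 mM MgCl₂, 1 mM EDTA, 5 μM GDP and 400 pM [³⁵S]GTPγS. Binding was read with WGA-coated SPA beads.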
# Nociceptin receptor [2] = molecular target: T1, Nociceptin receptor; assay: Displacement of [3H]NC from human ORL1 receptor expressing HEK293 cell membrane; format: cell membranes
# Nociceptin receptor [3] = molecular target: T1, Nociceptin receptor; assay: Efficacy for human ORL1 receptor expressing HEK293 cell membrane; format: functional, cell-based; outline: as §1
# T1 sequence (P41146 whole entry): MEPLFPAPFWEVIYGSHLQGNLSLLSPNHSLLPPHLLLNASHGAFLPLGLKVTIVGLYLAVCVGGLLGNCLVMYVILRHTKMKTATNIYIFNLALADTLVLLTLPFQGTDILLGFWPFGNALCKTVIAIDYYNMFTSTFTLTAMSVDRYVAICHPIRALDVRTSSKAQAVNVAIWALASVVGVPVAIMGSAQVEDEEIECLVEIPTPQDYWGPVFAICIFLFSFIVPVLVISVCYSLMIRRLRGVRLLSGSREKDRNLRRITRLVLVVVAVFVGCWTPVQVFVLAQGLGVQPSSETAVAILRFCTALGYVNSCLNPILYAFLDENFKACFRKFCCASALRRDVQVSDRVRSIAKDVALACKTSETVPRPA
smiles,measurement,setting,value
"C[C@@H](O)[C@H](NC(=O)[C@H](Cc1ccccc1)NC(=O)CNC(=O)CNC(=O)[C@@H](N)Cc1ccccc1)C(=O)NCC(=O)N[C@H]1CSSC[C@@H](C(=O)N[C@@H](CCCN=C(N)N)C(=O)N[C@@H](CCCCN)C(N)=O)NC(=O)[C@H](CO)NC(=O)[C@H](CCCCN)NC(=O)[C@H](CCCN=C(N)N)NC1=O (HELM PEPTIDE1{F.G.G.F.T.G.C.R.K.S.C.R.K.[am]}$PEPTIDE1,PEPTIDE1,7:R3-11:R3$$$V2.0)",EC50,Nociceptin receptor [1],0.156 µM
same,IC50,Nociceptin receptor [2],0.00304 µM
same,Emax,Nociceptin receptor [3],120%
